CYP2C19 inh: blockers of cytochrome P450 2C19 activity – biochemical, luminescence, ADME assay, primary screen | P33261 | CYP2C19 Supersomes, luciferin-H EGE luminescence, 30 min | inhibition, % at 5 µM | hit rate 21% among 96,000 | AID 778, 2007;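 active = CYP2C19 inhibition above a set limit at 5 µM in the primary screen, cut at about 50% in these data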;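 also: plate controls were negative control wells for no effect and 2.5 mM tranylcypromine positive control for full effect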
CYP2C9 inhib: blockers of cytochrome P450 2C9 activity – biochemical, luminescence, ADME assay, primary screen | P11712 | CYP2C9 Supersomes, luciferin-H conversion | inhibition, % at 5 µM | hit rate 20% among 96,000;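 active = blocking of liver enzyme CYP2C9 beyond about 50% at 5 µM, limit read from the data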
CYP2C19 act: human CYP2C19 activators, primary screen, biochemical, luminescence. 96,000 tested, under 10 active. recombinant CYP2C19, luciferin-H EGE luminescence; active compounds read high; 0 = fully inhibited enzyme, 1 = untreated enzyme. Cytochrome P450 2C19 (Homo sapiens), P33261. AID 1025, 2008. activation factor at 5 µM;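 active = activation factor of at least 2 at 5 µM in the primary screen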;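 also: 0 = wells with 2.5 mM tranylcypromine and 1 = vehicle-only wells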
Cav3 T inh: Cav3.2 calcium influx blockers – cell-based, Fluo-4 calcium fluorescence, FDSS, MLSMR library, primary screen; Voltage-dependent T-type calcium channel subunit alpha-1H (Homo sapiens), O95180; Cav3.2-expressing cells; active compounds read low; B-score at 10 µM; hit rate 4% among 100,000;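 active = single-dose well whose peak fluorescence ratio is a statistical outlier from its plate by either plate-standardised score or position-corrected B-score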
CYP2C9 activ: human CYP2C9 activators, primary screen, biochemical, luminescence; Cytochrome P450 2C9 (Homo sapiens), P11712; AID 1024, 2008; activation factor at 5 µM; hit rate 1.4% among 96,000; recombinant CYP2C9, luciferin-H conversion; active compounds read high; factor 1 = untreated enzyme, 0 = blocked;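 active = activation factor of 2 or more for CYP2C9 at a 5 µM dose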;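 also: 0 = sulfaphenazole-blocked wells and 1 = vehicle-only wells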
HIV Rev-RRE inh: HIV-1 Rev-RRE binding inhibitors, primary screen, biochemical, FRET, protein-RNA interaction; P05866; Rev peptide-RRE RNA binding; inhibition, % at 8 µM; hit rate 0.79% among 97,000;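 active = inhibition above the screen-wide mean plus 3 SD, cut at about 35% in these data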;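 also: 0% = median DMSO wells and 100% = median Neomycin B control wells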
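assay system = Cy5-tagged RRE RNA duplex with fluorescein-tagged Rev peptide | incubation = 5 + 15 min at 25 °C | also added = labelled Rev peptide | measure = % inhibition of FRET ratio versus controls | benchmarks = DMSO wells as 0% and neomycin B wells as 100% inhibition | measured by = FRET fluorescence readout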
* marks the source's active call; other numbers are inactive results; x = no result shown. In the library only some 27% were active in any assay of this set; here they are far more common.

SMILES | CYP2C19 inh | CYP2C9 inhib | CYP2C19 act | Cav3 T inh | CYP2C9 activ | HIV Rev-RRE inh
CC(/C=C/c1ccc2c(c1)OCO2)=N\NC(=O)c1cccc([N+](=O)[O-])c1 | 0 | 9 | 1 | x | 0.9 | 1
CCCc1nc(SCC(=O)N2CCCC2)c2ccccc2n1 | 12 | 20 | 0.9 | 0.3 | 0.8 | -2
CCCCn1c(CN(Cc2ccccc2)Cc2ccccc2)nc2c1c(=O)n(C)c(=O)n2C | x | x | x | -1.6 | x | 3
CCOC(=O)CC(=O)CSc1nc(-c2ccc3c(c2)OCO3)cc(C(F)(F)F)c1C#N | 24 | 53* | 0.8 | -0.0093 | 0.5 | 61*
CCN(CC)S(=O)(=O)c1ccc(C(=O)Nc2cccc(C)c2)cc1 | 55* | 55* | 0.4 | -1.6 | 0.5 | 9
CNC(=O)Nc1ccc2snnc2c1 | 11 | 17 | 0.9 | 0.84 | 0.8 | -1
O=C(O)c1ccc(O)c(O)c1 | x | x | x | -1.8 | x | x
CCOC(=O)Cn1c(=N)n(Cc2ccccc2F)c2ccccc21 | 19 | 19 | 0.8 | 0.24 | 0.8 | -14
N#CC1=C(SCC(=O)c2ccc(Br)cc2)NC2=C(C(=O)CCC2)C1c1ccco1 (configuration not stated) | 99* | 99* | 0 | x | 0 | x
O=C(CN(C(=O)Cn1nnc(-c2ccccc2F)n1)c1cccc2c1CCCC2)NCc1ccccc1 | 23 | 96* | 0.8 | -6.1* | 0 | 3
CCN1CCN(C(C(=O)NC2CCCCC2)c2ccc(Cl)cc2)CC1 (configuration not stated) | 43 | -29 | 0.6 | 0.9 | 1.3 | 5
O=C1NC(c2ccco2)Nc2sc3c(c21)CCN(Cc1ccccc1)C3 (configuration not stated) | 18 | 69* | 0.8 | 0.037 | 0.3 | 70*
Cc1cc(C)c(-n2c(C)cc(/C=C3/NC(=O)NC3=O)c2C)c(C)c1 | 0 | 26 | 1 | -6.1* | 0.7 | 2
N#Cc1nc(-c2ccccc2F)oc1NCCc1ccccc1 | 36 | 46 | 0.6 | -0.2 | 0.5 | 9
COCCOC(=O)C1=C(C)NC2=C(C(=O)CC(C)(C)C2)C1c1cccnc1 (configuration not stated) | 35 | 5 | 0.7 | 1.1 | 0.9 | 5
Clc1ccc(COc2ccccn2)cc1Cl | 71* | 2 | 0.3 | 0.15 | 1 | -3
Cc1ccc(NC(=O)c2ccc(CSc3nnnn3C)cc2)cc1 | 16 | 21 | 0.8 | 0.61 | 0.8 | 1
CC1Cc2cc(C3(O)C(=O)c4ccccc4C3=O)ccc2N1 (configuration not stated) | 60* | -142 | 0.4 | 0.0048 | 2.4* | 5
Cc1cc(C)n2nc(SCN3C(=O)c4ccccc4C3=O)nc2n1 | 83* | -7 | 0.2 | 0.64 | 1.1 | 2
COc1cccc(N2CCN(c3ncnc4c3[nH]c3ccc(F)cc34)CC2C)c1 (configuration not stated) | 59* | 60* | 0.4 | -6.1* | 0.4 | -1
COCCn1c(SC)nnc1-c1c[nH]c2ccccc12 | 52* | 8 | 0.5 | 0.76 | 0.9 | 6
COC(=O)c1ccc(C2Nc3ccc(/C(C)=N/NC(=O)C(OC)c4ccccc4)cc3C3C=CCC32)cc1 (configuration not stated) | 24 | 34 | 0.8 | 0.43 | 0.7 | 0
CCOc1cccc(C(=O)Nc2nc(-c3ccc(S(=O)(=O)N4CCOCC4)cc3)cs2)c1 | 26 | 65* | 0.7 | 0.021 | 0.4 | -5
COc1cccc(-c2nc(CS(=O)CC(=O)NCc3ccccc3Cl)c(C)o2)c1 (configuration not stated) | 30 | 64* | 0.7 | -0.73 | 0.4 | 8
O=C(CCC(=O)N1CCN(S(=O)(=O)c2ccc(Cl)cc2)CC1)NC1CCCc2ccccc21 (configuration not stated) | 47 | 28 | 0.5 | -5.2* | 0.7 | 1
COc1ccc(CCNC(=O)CCS(=O)(=O)c2ccc(C)cc2)cc1OC | 12 | 13 | 0.9 | 0.69 | 0.9 | 7
CC(=O)N1CCN=C1SCc1ccc(C)cc1 | 34 | 29 | 0.7 | 0.88 | 0.7 | x
Cc1ccc(NC(=O)c2ccc(S(=O)(=O)N3CCC(C)CC3)cc2)cc1 | 23 | 26 | 0.8 | -0.52 | 0.7 | 18
COc1cc(S(=O)(=O)N(Cc2cccnc2)Cc2ccco2)ccc1-n1cnnn1 | 48 | 5 | 0.5 | 1 | 0.9 | x
COc1ccc(C(NC(C)=O)c2ccc3cccnc3c2O)c(OC)c1 (configuration not stated) | 58* | 41 | 0.4 | 0.28 | 0.6 | x
